Data: article PMC3045600 (Nucleic Acids Research, 2010)
Values joined by “and” are separate entries in the source; they are usually repeats but may differ in a detail not shown here. Identical values can stand only once. Like-named read-outs stand apart in the source and are kept apart here.

Experiments:
[1] = target: T1, exonuclease-deficient bacteriophage T4 DNA polymerase (gp43 exo−) (Enterobacteria phage T4, UniProt P04415, D219A); details: opposite thymine, cited from earlier work; for Kd: read-out: Kd, app
T1 sequence (P04415 1-898 D219A): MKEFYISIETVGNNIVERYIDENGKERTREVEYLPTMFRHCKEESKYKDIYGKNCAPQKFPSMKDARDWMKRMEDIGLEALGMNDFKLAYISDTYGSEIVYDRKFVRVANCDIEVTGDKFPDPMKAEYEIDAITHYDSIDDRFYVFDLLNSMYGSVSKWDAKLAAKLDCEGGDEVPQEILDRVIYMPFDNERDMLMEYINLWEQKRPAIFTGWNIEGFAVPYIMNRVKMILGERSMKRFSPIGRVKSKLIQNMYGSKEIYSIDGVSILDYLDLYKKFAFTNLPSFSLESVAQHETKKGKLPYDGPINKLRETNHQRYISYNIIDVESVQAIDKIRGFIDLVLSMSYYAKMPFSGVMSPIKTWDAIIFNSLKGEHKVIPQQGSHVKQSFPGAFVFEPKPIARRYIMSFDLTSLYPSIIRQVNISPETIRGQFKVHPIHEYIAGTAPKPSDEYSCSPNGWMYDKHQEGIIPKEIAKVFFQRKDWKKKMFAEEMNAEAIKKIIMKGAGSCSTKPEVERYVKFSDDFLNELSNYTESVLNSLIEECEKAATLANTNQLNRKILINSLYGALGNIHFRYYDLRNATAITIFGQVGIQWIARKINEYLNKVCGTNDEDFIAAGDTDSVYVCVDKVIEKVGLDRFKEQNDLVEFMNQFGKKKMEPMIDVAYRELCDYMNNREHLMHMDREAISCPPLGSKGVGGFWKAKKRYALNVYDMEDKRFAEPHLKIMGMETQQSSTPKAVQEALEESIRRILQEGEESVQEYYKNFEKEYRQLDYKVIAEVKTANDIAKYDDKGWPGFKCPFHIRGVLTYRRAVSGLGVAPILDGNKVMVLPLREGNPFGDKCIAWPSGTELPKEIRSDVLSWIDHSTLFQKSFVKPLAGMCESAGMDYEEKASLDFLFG

[2] = target: T1, exonuclease-deficient bacteriophage T4 DNA polymerase (gp43 exo−); details: blunt end DNA, cited from earlier work; for Kd: read-out: Kd, app
[3] = target: T1, exonuclease-deficient bacteriophage T4 DNA polymerase (gp43 exo−); details: single abasic site, cited from earlier work; for Kd: read-out: Kd, app
[4] = target: T2, bacteriophage T4 DNA polymerase (gp43 exo−) (Enterobacteria phage T4, UniProt P04415, D219A); assay type: biochemical; details: 150 µM dXTP, then 500 µM dGTP, quenched at 180 s; 13/20SP-mer
T2 sequence (P04415 1-898 D219A): T1 sequence (P04415 1-898 D219A)
Outline: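 Exonuclease-deficient T4 gp43 (D219A), 500 nM, with 250 nM 5′-32P-labelled 13/20SP-mer, in 25 mM Tris–OAc pH 7.5, 150 mM KOAc, 10 mM 2-mercaptoethanol and 10 mM Mg2+ at 25°C. Test nucleotide (150 µM) was inserted for 5 min, then 500 µM dGTP was added. Reactions were quenched with 350 mM EDTA and resolved on 20% sequencing gels. Extended versus non-extended primer was quantified by phosphorimaging, corrected for the zero point.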

[5] = target: T1, exonuclease-deficient bacteriophage T4 DNA polymerase (gp43 exo−); details: double abasic site, cited from earlier work; for Kd: read-out: Kd, app
[6] = target: T2, bacteriophage T4 DNA polymerase (gp43 exo−); details: previously demonstrated; cited from earlier work

Row | SMILES | kpol [1] | kpol/Kd, app [1] | Kd [1] | kpol [2] | kpol/Kd, app [2] | Kd [2] | Kd [3] | kpol [3] | Extension beyond the nucleotide paired opposite an abasic site [4] | kpol [5] | kpol/Kd, app [5] | Kd [5] | Extension beyond the nucleotide paired opposite an abasic site [6] | kpol/Kd, app [3]
1 | O=P(O)(O)OP(=O)(O)OP(=O)(O)OC[C@H]1O[C@@H](n2ccc3cc(-c4ccccc4)ccc32)C[C@@H]1O [5-PhITP] | 0.16 ± 0.01 s⁻¹ | 6400 M⁻¹ s⁻¹ | 25 ± 7 µM | 0.007 ± 0.004 s⁻¹ | 160 M⁻¹ s⁻¹ | 45 ± 8 µM | 14 ± 3 µM | 53 s⁻¹ and 53 ± 4 s⁻¹ | does not extend | 45 ± 3 s⁻¹ | 3 750 000 M^−1 s^−1 | 12 ± 2 µM | – | –
2 | Nc1nc2c(ncn2[C@H]2C[C@H](O)[C@@H](COP(=O)(O)OP(=O)(O)OP(=O)(O)O)O2)c(=O)[nH]1 [dGTP] | – | – | – | – | – | – | – | – | – | – | – | – | extends beyond | –
3 | Nc1ncnc2c1ncn2[C@H]1C[C@H](O)[C@@H](COP(=O)(O)OP(=O)(O)OP(=O)(O)O)O1 [dATP] | 100 ± 10 s⁻¹ | 10 000 000 M^−1 s^−1 | 10 ± 2 µM | – | – | – | 35 ± 5 µM | 0.15 ± 0.01 s⁻¹ | showed extension beyond the abasic site | 0.55 ± 0.05 s⁻¹ | 3500 M⁻¹ s⁻¹ | 157 ± 28 µM | extends beyond | 4300 M⁻¹ s⁻¹
4 | O=[N+]([O-])c1ccc2c(ccn2C2CC(O)C(COP(=O)(O)OP(=O)(O)OP(=O)(O)O)O2)c1 (stereo not shown) [5-NITP] | 0.9 ± 0.1 s⁻¹ | 100 000 M^−1 s^−1 | 9 ± 1 µM | 0.015 ± 0.004 s⁻¹ | 710 M⁻¹ s⁻¹ | 21 ± 8 µM | 18 ± 3 µM | 126 s⁻¹ and 126 ± 7 s⁻¹ | does not extend | 70 ± 6 s⁻¹ | 3 890 000 M^−1 s^−1 | 18 ± 5 µM | – | 7 000 000 M^−1 s^−1
